Results pooled from the literature.
Each line is one published result; the experiments were not run side by side.
ALDH1A1: Aldehyde dehydrogenase 1A1 (ALDH1A1, Homo sapiens, UniProt P00352)
ALOX15: Polyunsaturated fatty acid lipoxygenase ALOX15 (ALOX15, Homo sapiens, UniProt P16050)

SMILES | target | effect on | mode | method | setting | measurement | value
OC[C@H]1O[C@@H](Oc2ccc(O)c3cccc(O)c23)[C@H](O)[C@@H](O)[C@@H]1O | ALDH1A1 | enzyme activity | inhibitor | fluorescence |  | IC50 | < 10 µM
OC[C@H]1OC(O)[C@H](O)[C@@H](O)[C@@H]1O (some centres unmarked) | Spliceosome RNA helicase DDX39B (DDX39B, Homo sapiens, UniProt Q13838) | binding |  | MST |  | Kd | 1860 µM
[C-]#[N+]CCOCCOc1ccc2c(-c3ccccc3C(=O)OCC)c3ccc(=O)cc-3oc2c1 | ALOX15 | enzyme activity | inhibitor | absorbance |  | IC50 | 20.8 µM
O=c1[nH]c(=O)c(Cc2cccc(C(F)(F)F)c2)c([C@H]2CC[C@H](c3ccccc3)CC2)[nH]1 | Solute carrier family 22 member 1 (SLC22A1, Homo sapiens, UniProt O15245) | transporter uptake | inhibitor |  |  | IC50 | > 1 µM
NC/C(=C\F)COc1cccc(Cn2c(=S)[nH]c(=O)c3[nH]cnc32)c1 | Thyroid peroxidase (Homo sapiens, UniProt P07202) | enzyme activity | inhibitor |  |  | IC50 | 13 µM
CNC(=O)[C@H](Cc1c[nH]c2ccccc12)NC(=O)[C@@H](CC(=O)NO)CC(C)C | Matrilysin (MMP7, Homo sapiens, UniProt P09237) | enzyme activity | inhibitor |  |  | IC50 | 0.00294 µM
O=C1OC2(c3ccc(O)cc3Oc3cc(O)ccc32)c2ccccc21 | ALOX15 | enzyme activity | inhibitor | absorbance |  | IC50 | 44.8 µM
COc1nc2ccc(Br)cc2cc1[C@@H](c1ccccc1)[C@@](O)(CCN(C)C)c1cccc2ccccc12 | ALDH1A1 | enzyme activity | inhibitor | fluorescence |  | IC50 | < 10 µM
CC(=O)N[C@H]1[C@H](O[C@H]2[C@H](O)[C@@H](NC(C)=O)C(O)O[C@@H]2CO)O[C@H](CO)[C@@H](O[C@@H]2O[C@H](CO)[C@@H](O)[C@H](O)[C@H]2NC(C)=O)[C@@H]1O (some centres unmarked) | MB (Equus caballus, UniProt P68082) | binding |  |  |  | Kd | ~346 µM
COc1nc(-c2cccc(-c3ccccc3)c2C)ccc1CNCCNC(=O)CCCCCCCCCCC(=O)N1CCN(CCNC(=O)c2cc3c(=O)n4cccc(C)c4nc3n(CCc3cccs3)c2=N)CC1 | Programmed cell death 1 ligand 1 (CD274, Homo sapiens, UniProt Q9NZQ7) | binding |  | BLI |  | Kd | 0.452 µM
COC(=O)C(C)n1nc(Cn2cc3cc(OCCF)c(Cl)cc3n2)c2ccccc2c1=O (racemic) | Sphingosine 1-phosphate receptor 1 (S1PR1, Homo sapiens, UniProt P21453) | ligand displacement |  | radioligand | cell membranes | IC50 | > 1 µM
